Measured values from article PMC10938640 (Chemistry & biodiversity, 2023).
“Also recorded” adds a separate entry of the source.

Assays:
Jurkat cells [1] = experiment: Reactive oxygen species; assay type: cell-based, human; conditions: 18 h, CC50 (4.36 μM) and 2x CC50 (8.72 μM) of 6h, H2O2 positive control, vs DMSO
Jurkat cells [2] = experiment: Cell cycle distribution analysis, NIM-DAPI; assay type: cell-based, human; conditions: 72 h
[3] = test system: MCF-10A mammary epithelial cell line; experiment: Differential Nuclear Staining; assay type: cell-based, human; conditions: MCF-10A, 72 h exposure, DNS assay
[4] = test system: MDA-MB-231 triple-negative breast cancer cell line; experiment: Differential Nuclear Staining; assay type: cell-based, human
[5] = test system: CEM acute lymphoblastic leukemia cell line; experiment: Differential Nuclear Staining; assay type: cell-based, human
In short: (§1)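 Cells grown in RPMI-1640 with 10% heat-inactivated FBS and penicillin/streptomycin at 37 °C, 5% CO2, then seeded at 10,000/well and left overnight. Test compound given at […] for 48 h, with untreated, 1% v/v DMSO and 1 mM H2O2 controls, at least three technical replicates. Hoechst plus PI (1 μg/mL final) added for the last 2 h. Wells imaged at 4X, live/dead percentages scored, and CC50 derived by linear interpolation.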

[6] = test system: Jurkat acute T cell leukemia cell line; experiment: Differential Nuclear Staining; assay type: cell-based, human; conditions: 48 h exposure, DNS assay
In short: as §1

[7] = Solubility in the cytotoxicity experiment; assay type: physicochemical; conditions: could not be examined at concentrations higher than 1 μM; crystals formed
[8] = Differential Nuclear Staining; assay type: cell-based, human; conditions: human, MCF-10A mammary epithelial cells
Jurkat cells [9] = experiment: Annexin V-FITC/PI apoptosis assay; assay type: cell-based, human; conditions: 24 h, CC50 (4.36 μM) and 2x CC50 (8.72 μM), vs vehicle control
Jurkat cells [10] = experiment: Mitochondrial depolarization assay, MitoProbe JC-1; assay type: cell-based, human; conditions: 5 h; for Cells with depolarized mitochondria: solvent 20.9%
[11] = 6h at CC25 (2.18 μM) and CC50 (4.36 μM), vs DMSO
[12] = MDA-MB-231, 72 h exposure, DNS assay

SMILES | CC50 at 72 h [8] [µM] | CC50 ([4]; Homo sapiens, MDA-MB-231, 72 h) [µM] | CC50 ([5]; Homo sapiens, 48 h) [µM] | CC50 ([6]; Homo sapiens, 48 h) [µM] | further results
OO [Compound H2O2, H2O2, reference compound] |  |  |  |  | ROS overproduction/accumulation (Jurkat cells [1]): displayed the highest amount of accumulated ROS; DNA fragmentation (sub G0/G1) (Jurkat cells [2]; [11]): moderate but significant increase in DNA fragmentation (sub G0/G1)
O=C1Nc2ccccc2C1=Cc1cn(-c2ccccc2)nc1-c1ccccc1 [Compound 6a] |  |  |  |  | CC50 [3]: > 1 µM; CC50 [4, 12]: > 1 µM; CC50 ([5]; CEM, 48 h exposure, DNS assay): > 1 µM; CC50 [6]: > 1 µM; Solubility (result in words) [7]: poor solubility
Cc1ccc2c(c1)C(=Cc1cn(-c3ccccc3)nc1-c1ccc(Cl)cc1)C(=O)N2 [Compound 6j, 3-((3-(4-chlorophenyl)-1-phenyl-1H-pyrazol-4-yl)methylene)-5-methylindolin-2-one] | 8.59 ± 0.31 | > 20 | 7.66 ± 0.19 |  | 
Cc1ccc(-c2nn(-c3ccccc3)cc2C=C2C(=O)Nc3ccc(C)cc32)cc1 [Compound 6h, 5-methyl-3-((3-(1-phenyl)-3-(p-tolyl)-1H-pyrazol-4-yl)methylene)indolin-2-one] |  |  |  |  | CC50 [3]: 14.8 ± 1.48 µM; CC50 [4, 12]: > 20 µM; CC50 ([5]; CEM, 48 h exposure, DNS assay): 7.14 ± 0.92 µM; CC50 [6]: 4.36 ± 0.2 µM; Phosphatidylserine (PS) externalization / apoptosis (Jurkat cells [9]): induces a significant amount of PS externalization in a dose-response trend; also recorded: induced significant PS externalization; ROS overproduction/accumulation (Jurkat cells [1]): does not activate ROS overproduction and/or accumulation; also recorded: does not cause ROS accumulation; Mitochondrial depolarization (result in words) (Jurkat cells [10]; CC50 and 2x CC50): does not cause mitochondrial depolarization; also recorded: No significant increase in cells with depolarized mitochondria; Cells with depolarized mitochondria (Jurkat cells [10]; at 2x CC50, untreated 13.2%): 18.7%; Cells with depolarized mitochondria (Jurkat cells [10]; at CC50, untreated 13.2%): 18.3%; DNA fragmentation (sub G0/G1) (Jurkat cells [2]; [11]): moderate but significant increase in DNA fragmentation (sub G0/G1); also recorded: significant increase in DNA fragmentation (sub G0/G1; A); G0/G1 phase subpopulation (Jurkat cells [2]; [11]): significant cell cycle arrest was seen in the G0/G1 subpopulation; also recorded: cell cycle arrest in the G0/G1 diploid phase; G2/M (tetraploid) phase subpopulation (Jurkat cells [2]; [11]): small but also significant reduction in the G2/M (tetraploid) phase; also recorded: significant decrease in G2/M
Cc1ccc2c(c1)C(=Cc1cn(-c3ccccc3)nc1-c1ccccc1)C(=O)N2 [Compound 6g, 3-((1,3-diphenyl-1H-pyrazol-4-yl)methylene)-5-methylindolin-2-one] | 13 ± 0.49 | > 20 | > 20 | > 20 | 
O=C1Nc2ccccc2C1=Cc1cn(-c2ccccc2)nc1-c1ccc([N+](=O)[O-])cc1 [Compound 6c, 3-((3-(4-Nitrophenyl)-1-phenyl-1H-pyrazol-4-yl)methylene)indolin-2-one] | > 20 | > 20 | > 20 | > 20 | 
COc1cc([C@@H]2c3cc4c(cc3[C@@H](O[C@@H]3O[C@@H]5CO[C@@H](C)O[C@H]5[C@H](O)[C@H]3O)[C@H]3COC(=O)[C@H]23)OCO4)cc(OC)c1O [etoposide, reference compound] |  |  |  |  | DNA fragmentation (sub G0/G1) (Jurkat cells [2]; [11]): moderate but significant increase in DNA fragmentation (sub G0/G1); S hyperdiploid phase subpopulation (Jurkat cells [2]; control): significant arrest in the S hyperdiploid phase
O=C1Nc2ccccc2C1=Cc1cn(-c2ccccc2)nc1-c1ccc(Cl)cc1 [Compound 6e, 3-((3-(4-Chlorophenyl)-1-phenyl-1H-pyrazol-4-yl)methylene)indolin-2-one] | > 20 | > 20 | > 20 | > 20 | 
O=C1Nc2ccccc2C1=Cc1cn(-c2ccccc2)nc1-c1cc2ccccc2oc1=O [Compound 6f, 3-((3-(2-Oxo-2H-chromen-3-yl)-1-phenyl-1H-pyrazol-4-yl)methylene)indolin-2-one] | > 20 | > 20 | > 20 | > 20 | 
COc1ccc(-c2nn(-c3ccccc3)cc2C=C2C(=O)Nc3ccc(C)cc32)cc1 [Compound 6i, 3-((3-(4-methoxyphenyl)-1-phenyl-1H-pyrazol-4-yl)methylene)-5-methylindolin-2-one] | 9.37 ± 0.42 | > 20 | > 20 | > 20 | 
COc1ccc(-c2nn(-c3ccccc3)cc2C=C2C(=O)Nc3ccccc32)cc1 [Compound 6d, 3-((3-(4-Methoxyphenyl)-1-phenyl-1H-pyrazol-4-yl)methylene)indolin-2-one] | > 1 | > 1 | > 1 | > 1 | Solubility (result in words) [7]: poor solubility
Cc1ccc2c(c1)C(=Cc1cn(-c3ccccc3)nc1-c1cc3ccccc3oc1=O)C(=O)N2 [Compound 6k, 5-methyl-3-((3-(2-oxo-2H-chromen-3-yl)-1-phenyl-1H-pyrazol-4-yl)methylene)indolin-2-one] | > 20 | > 20 | > 20 | > 20 | 
Cc1ccc(-c2nn(-c3ccccc3)cc2C=C2C(=O)Nc3ccccc32)cc1 [Compound 6b, 3-((1-Phenyl-3-(p-tolyl)-1H-pyrazol-4-yl)methylene)indolin-2-one] | > 1 | > 1 | > 1 | > 1 | Solubility (result in words) [7]: poor solubility
